# RGS4 inh: human RGS4 inhibition | HEK293 M3R/RGS4 inducible, Fluo-4 calcium flux; hits give high values; triggered by carbachol at its EC20 | AID 463165 | P49798 | 310,000 compounds, 0.45% hits | B-score at 10 µM;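 active means B-score, a plate-corrected calcium signal, over three deviations above library mean, with baseline fluorescence within five deviations of library mean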;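 further: RGS4 expression induced by doxycycline in cells with stable M3 receptor; B-score is computed from the integrated fluorescence ratio over baseline after carbachol; higher B-score means a larger calcium signal and so more RGS4 inhibition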
# RGS4 pot: RGS4 potentiation or activation | HEK293 M3R/inducible RGS4, carbachol calcium flux Fluo4; hits give low values | B-score at 10 µM | 310,000 compounds, 0.92% hits | AID 463111;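 active means B-score of the integrated calcium signal more than 4 SD below the library mean, with starting fluorescence not abnormally high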;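 further: negative B-score means reduced calcium response which marks RGS4 activation or potentiation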
#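 Assay system: HEK293 FlpIn-TREx cells, stable M3R, doxycycline-inducible RGS4 / Probe or stimulus: carbachol, ECmax concentration / Times: overnight RGS4 induction, 30 min dye load 37 °C, 20 min compound RT / Signal: kinetic calcium fluorescence imaging with Fluo4-AM dye, 2 µM / Measure: Agonist-evoked peak-minus-minimum fluorescence over baseline, integrated ratio, B score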
# MrgX1 PAM: allosterically activates human MrgX1 receptor signaling. 310,000 compounds, 0.63% hits. AID 588675. B-score at 10 µM. Q96LB2. MrgX1-HEK293, Fluo-4 calcium flux, FDSS; hits give high values;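 active means plate-corrected calcium response at least 3 library SD above typical, normal starting fluorescence, not activating the receptor alone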;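 further: compound read alongside a low EC10 to EC30 dose of BAM8-22 agonist; peak minus trough fluorescence over baseline measured at the second addition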
# Target sequence (Q96LB2 whole entry, looked up): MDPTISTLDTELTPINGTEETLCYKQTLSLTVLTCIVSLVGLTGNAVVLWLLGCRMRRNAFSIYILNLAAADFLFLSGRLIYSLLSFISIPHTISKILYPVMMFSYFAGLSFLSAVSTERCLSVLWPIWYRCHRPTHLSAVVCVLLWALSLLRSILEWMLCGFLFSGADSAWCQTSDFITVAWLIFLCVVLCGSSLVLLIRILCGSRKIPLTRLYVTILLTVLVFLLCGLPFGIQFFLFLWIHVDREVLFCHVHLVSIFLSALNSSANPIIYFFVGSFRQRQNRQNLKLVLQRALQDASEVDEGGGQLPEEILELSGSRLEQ
# MrgX1 ag: activates human MrgX1 receptor signaling; Q96LB2; MrgX1-HEK293 cells, Fluo-4 calcium fluorescence, agonist mode; hits give high values; B-score at 10 µM; 310,000 compounds, 0.44% hits;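 active means calcium response B-score plate-corrected fluorescence ratio at least 3 library SD, with starting fluorescence B-score inside 5 SD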
#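 Material – MrgX1-expressing HEK293 cells · Input – 15,000 cells seeded per well · Dosing – compound as first of three additions · Times – overnight seeding, then 1 h dark dye loading · Measured by – kinetic Fluo-4 NW fluorescence of intracellular calcium · Read-out – B-scored fluorescence response ratio · Benchmarks – positive and negative control wells on each plate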
# MrgX1 antagonist: blocks BAM8-22 activation of human MrgX1 receptor. Q96LB2. MRGX1-HEK293 calcium flux, Fluo-4, BAM8-22 antagonism; hits give low values. B-score at 10 µM. 310,000 compounds, 1.3% hits. AID 588676;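 active means calcium-response B-score plate-corrected more than 3 library SD below zero, starting fluorescence within 5 deviations, no agonist response on first addition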;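 further: peak minus trough fluorescence over baseline after final BAM8-22 challenge near maximal dose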
# RGS4 block valid: RGS4 inhibitor validation; shares compounds with RGS4 inh; HEK293 M3R/RGS4, carbachol calcium Fluo-4 fluorescence; carbachol added at its EC20; 0 = buffer wells, 100 = carbachol control; calcium response, % at 10 µM; 1,700 compounds, 65% hits;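 active means duplicate-averaged calcium response above the buffer-only control mean plus 5 SD of those controls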;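 further: integrated fluorescence ratio F max minus min over baseline F0; higher response in RGS4-induced cells means RGS4 inhibition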
# RGS4 uninduced: checks RGS4 inhibitor effects in non-induced HEK293 M3R cells. shares compounds with RGS4 inh. carbachol calcium Fluo-4; submaximal (EC20) carbachol stimulus; buffer wells 0%, carbachol control wells 100%. activity (percent), % at 10 µM. 1,900 compounds, 20% hits; call rule not given here;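 further: RGS4 induction absent so cells express M3R without RGS4; higher means more calcium signal and flags a non-specific hit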
# RGS4 inh ctr2: second counter-screen for RGS4 inhibitors: non-induced cells without carbachol; 1,900 compounds, 22% hits; calcium response (agonist-mode artifact), % at 10 µM; HEK293 M3R/RGS4 non-induced, Fluo-4 calcium, no carbachol; normalised: buffer wells 0%, carbachol wells 100%; AID 493001; shares compounds with RGS4 inh;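 active means duplicate-averaged calcium rise in uninduced cells above buffer wells' mean plus 5 SD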
# Hits are given with their value; i = inactive; nt = no result shown. In the library only some 3.5% were active in any assay of this set; here they are far more common.
SMILES,RGS4 inh,RGS4 pot,MrgX1 PAM,MrgX1 ag,MrgX1 antagonist,RGS4 block valid,RGS4 uninduced,RGS4 inh ctr2
Cc1cccc(OCC(=O)N/N=C\c2cn(C)c3ccccc23)c1,7.3,i,i,i,i,i,i,i
CCCn1c(-c2cccs2)nc2ccccc21,i,i,i,i,i,nt,nt,nt
CCn1cnc2cc(NCc3ccc(OC)cc3)ccc21,i,i,i,i,i,nt,nt,nt
CC1=C(C(=O)c2ccccc2)C(c2cn(-c3ccccc3)nc2-c2ccc(Cl)cc2)NC(=S)N1 (stereo not given),4.9,i,i,i,i,10%,i,9.0%
CC1=NN(c2ccc(Cl)cc2)C(=O)/C1=C\c1cccn1-c1ccc(S(N)(=O)=O)cc1,4.9,i,i,i,i,43%,42%,i
O=c1cc(/N=C/c2coc3cc(Br)ccc3c2=O)[nH]c(=S)[nH]1,i,i,i,i,i,nt,nt,nt
CCOC(=O)C(C)/C(C)=N/NC(N)=S (stereo not given),17.1,i,i,i,i,54.0%,i,i
CCCOc1ccc(C(=O)NCc2ccco2)cc1,i,i,i,i,i,nt,nt,nt
COc1ccccc1NC(=O)/C(C#N)=C/c1ccncc1,i,i,i,i,i,nt,nt,nt
O=C(NN1CCN(Cc2ccccc2)CC1)c1ccc(Cl)cc1,i,i,i,i,i,nt,nt,nt
CCCn1c(/N=C/c2c[nH]c3ccccc23)nc2ccccc21,5.07,i,i,i,i,8.0%,i,i
COC(=O)c1ccc(COc2ccccc2/C=C(\C#N)C(=O)Nc2ccc(C)cc2)cc1,i,i,i,i,i,i,i,i
CCN(CC)CCOCCOC(=O)C1(c2ccccc2)CCCC1,i,i,i,i,i,nt,nt,nt
Cc1ccc(-n2cccc2/C=C2\C(=N)N3N=C(c4ccco4)SC3=NC2=O)cc1,i,i,i,i,i,nt,nt,nt
O=C(CN(Cc1ccccc1)S(=O)(=O)c1ccccc1)N/N=C/c1ccc2c(c1)OCO2,i,i,i,i,i,nt,i,i
CSc1ccccc1OCc1cc(C(=O)NCCC2CCCCO2)no1 (stereo not given),11,i,i,i,i,i,i,i
Cc1ccc(S(=O)(=O)c2nnn3c2nc(N2CCN(c4ccccn4)CC2)c2ccccc23)cc1C,i,i,i,i,i,nt,nt,nt
CC(C)On1c(SC(C)C)nc2ccccc2c1=O,i,i,i,i,i,nt,nt,nt
Cc1noc(NS(=O)(=O)c2ccc(N/C=C\C(=O)c3ccc(Br)cc3)cc2)c1C,6.7,i,i,i,i,14.0%,i,i
CCn1c(=O)c([N+](=O)[O-])c(Cl)c2ccccc21,6.6,i,10,i,i,8.5%,i,9.5%

# Source: PubChem BioAssay
